Published values gathered from unrelated publications.
Target: Phosphorylase b kinase gamma catalytic chain, liver/testis isoform (PHKG2, Homo sapiens, UniProt P15735)
Residues used in one study (P15735 1-406): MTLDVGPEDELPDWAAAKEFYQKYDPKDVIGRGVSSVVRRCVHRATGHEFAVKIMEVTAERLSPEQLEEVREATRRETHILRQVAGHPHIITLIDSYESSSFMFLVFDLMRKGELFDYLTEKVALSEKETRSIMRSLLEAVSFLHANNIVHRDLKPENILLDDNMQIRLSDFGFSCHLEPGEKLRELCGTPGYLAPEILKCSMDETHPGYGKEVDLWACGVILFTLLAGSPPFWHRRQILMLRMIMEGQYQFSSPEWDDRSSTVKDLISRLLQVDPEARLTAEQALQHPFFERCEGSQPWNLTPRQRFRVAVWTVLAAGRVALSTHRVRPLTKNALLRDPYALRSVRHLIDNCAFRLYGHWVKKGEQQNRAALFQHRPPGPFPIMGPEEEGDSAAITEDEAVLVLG

C[C@H]1CCN(c2nccc(-c3cnn4ncccc34)n2)C1  remaining binding (binding; 1 µM): 79%
O=C(NCCCN1CCOCC1)c1ccc(Nc2nccc(-c3cc4ccccc4s3)n2)cc1  remaining binding (binding; competition with immobilised ligand; 1 µM): 33%
O=C(N1CCS(=O)(=O)CC1)N1C[C@H](c2ccc(OC(F)(F)F)cc2)C[C@H](c2nc(C3CC3)no2)C1  remaining binding (cell-free assay; competition with immobilised ligand; 1 µM): 100%
CCN1CCN(Cc2ccc(C(=O)Nc3ccc(C)c(Oc4ccc5c(c4)CC(=O)N5)c3)cc2C(F)(F)F)CC1  remaining binding (binding; competition with immobilised ligand; 1 µM): 100%
CN(C)c1nccc(-c2cnn3ncccc23)n1  remaining binding (binding; 1 µM): 86%
O=C(Nc1c[nH]nc1C(=O)NC1CCNCC1)c1cc(F)cc(F)c1  remaining binding (binding; competition with immobilised ligand; 1 µM): 100%
O=C(Nc1ccc(Oc2ccc(F)cc2)cc1)N1CCc2ncccc2[C@H]1c1ccc(F)cc1  remaining binding (cell-free assay; competition with immobilised ligand; 1 µM): 100%
COc1ccnn2ncc(-c3ccnc(N(C)C)n3)c12  remaining binding (binding; 1 µM): 82%
CN(C)C(=O)Cn1cc(-c2nc([C@@](C)(c3ccc(-c4cnc(N)nc4)cc3)C3CC3)no2)cn1  remaining binding (cell-free assay; competition with immobilised ligand; 1 µM): 80%
C[C@@H](c1ccc(-n2cnc3c(N)ncnc32)cc1)N1CCc2nn(C)c(Cc3ccccc3)c2C1=O  remaining binding (binding; competition with immobilised ligand; 0.1 µM): 100%
O=C(c1ccc(Nc2nccc(-c3cc4ccccc4s3)n2)cc1)N1CCC(N2CCCC2)CC1  remaining binding (binding; competition with immobilised ligand; 1 µM): 64%
CCS(=O)(=O)c1cc2cc(C[C@@](O)(CC(C)(C)c3ccc(F)cc3C(N)=O)C(F)(F)F)[nH]c2cn1  remaining binding (cell-free assay; competition with immobilised ligand; 1 µM): 100%
O=C(NCCCN1CCOCC1)c1ccc(Nc2ncc(Cl)c(-c3ccc(Cl)s3)n2)cc1  remaining binding (binding; competition with immobilised ligand; 1 µM): 60%
Nc1ncc2c(n1)-c1c([nH]c3ccc(C#CC4CC4)cc13)CCCC2  remaining binding (binding; competition with immobilised ligand; 1 µM): 100%
CN(C)c1ncc(F)c(-c2cnn3ncccc23)n1  remaining binding (binding; 1 µM): 69%
C[C@@H]1CN(c2cc(-c3n[nH]c4ccc(OC5(C)CC5)cc34)ncn2)C[C@H](C)O1  remaining binding (cell-free assay; competition with immobilised ligand; 0.1 µM): 91%
CN(c1nccc(-c2cnn3ncccc23)n1)C1CC1  remaining binding (binding; 1 µM): 81%
CNC(=O)[C@@H]1CC[C@@H](n2c(-c3ccc4cnccc4c3)nc3ccc(C(=O)NCc4cccc(C(N)=O)c4)cc32)C1  remaining binding (binding; competition with immobilised ligand; 1 µM): 99%
N#CC1(c2ccccn2)CCN(Cc2cc(C(=O)N3CCCC3)c(=O)n3ccccc23)CC1  remaining binding (cell-free assay; competition with immobilised ligand; 1 µM): 85%
N[C@H]1CCN(c2nccc(-c3cnn4ncccc34)n2)C1  remaining binding (binding; 1 µM): 77%
COc1cnc(Nc2cccc(S(N)(=O)=O)c2)nc1N1CCN(c2ccccc2)C(=O)C1  remaining binding (binding; competition with immobilised ligand; 1 µM): 100%
